This passage reports IC50 results from ChEMBL document CHEMBL4130342, “New semi-synthetic analogs of oleuropein show improved anticancer activity in vitro and in vivo” (Eur J Med Chem, 2017).

As usually defined, the IC50 is the concentration at which inhibition is half-maximal. Higher therefore signals weaker potency.

Molecules are shown by their SMILES. Some results are limits rather than exact numbers.

For the test, the system named is SK-BR-3. The experiment in a line: Antiproliferative activity against human SKBR3 cells after 72 hrs by MTT reduction assay. Type of test: functional, cell-based. Particulars: SK-BR-3, 72 h. An outline of the steps:
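MTT reduction assay; adherent lines left to adhere overnight, suspension lines (HL-60, K562) seeded on the day. […] Incubation was 72 h at 37°C, with MTT added for the last 4 h. OD read at 545 nm (reference 690 nm). IC50 from 100(A0-A)/A0=50; means ± SD of 3 independent experiments.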
(Formazan colour is commonly taken as a measure of viable cells.)
Consider `C/C=C1/[C@H](O[C@@H]2O[C@H](CO)[C@@H](O)[C@H](O)[C@H]2O)OC=C(C(=O)OC)[C@H]1CC(=O)O`, for which the IC50 is > 15 µM.
Then `C/C=C1/[C@H](O[C@@H]2O[C@H](COC(C)=O)[C@@H](OC(C)=O)[C@H](OC(C)=O)[C@H]2OC(C)=O)OC=C(C(=O)O)[C@H]1CC(=O)O`, with > 20 µM.
Under `C/C=C1/[C@H](O[C@@H]2O[C@H](CO)[C@@H](O)[C@H](O)[C@H]2O)OC=C(C(=O)OC)[C@H]1CC(=O)OCCc1ccc(OC)c(OC)c1` stands > 15 µM.
For `C=C(C)CCOC(=O)C[C@@H]1C(C(=O)OC)=CO[C@@H](O[C@@H]2O[C@H](COC(C)=O)[C@@H](OC(C)=O)[C@H](OC(C)=O)[C@H]2OC(C)=O)/C1=C/C`, the IC50 is > 15 µM.
Under `C/C=C1/[C@H](O[C@@H]2O[C@H](COC(C)=O)[C@@H](OC(C)=O)[C@H](OC(C)=O)[C@H]2OC(C)=O)OC=C(C(=O)OC)[C@H]1CC(=O)O` stands > 15 µM.
Under `C/C=C1/[C@H](O[C@@H]2O[C@H](COC(C)=O)[C@@H](OC(C)=O)[C@H](OC(C)=O)[C@H]2OC(C)=O)OC=C(C(=O)O)[C@H]1CC(=O)OCCCCCCCCCCCCCCCC` stands > 20 µM.
For the molecule `C/C=C1/[C@H](O[C@@H]2O[C@H](COC(C)=O)[C@@H](OC(C)=O)[C@H](OC(C)=O)[C@H]2OC(C)=O)OC=C(C(=O)OC)[C@H]1CC(=O)OCCC1CCCCC1`, the IC50 was > 15 µM.
In the case of `C/C=C1/[C@H](O[C@@H]2O[C@H](CO)[C@@H](O)[C@H](O)[C@H]2O)OC=C(C(=O)OC)[C@H]1CC(=O)OCC` (stereo in doubt), the IC50 is > 15 µM.
Then `C/C=C1/[C@H](O[C@@H]2O[C@H](CO)[C@@H](O)[C@H](O)[C@H]2O)OC=C(C(=O)O)[C@H]1CC(=O)OC` (stereo in doubt), with > 20 µM; and `C/C=C1/[C@H](O[C@@H]2O[C@H](COC(C)=O)[C@@H](OC(C)=O)[C@H](OC(C)=O)[C@H]2OC(C)=O)OC=C(C(=O)OC)[C@H]1CC(=O)OCCc1ccc(OC)cc1` (stereo in doubt), with > 20 µM; and `C/C=C1/[C@H](O[C@@H]2O[C@H](COC(C)=O)[C@@H](OC(C)=O)[C@H](OC(C)=O)[C@H]2OC(C)=O)OC=C(C(=O)OC)[C@H]1CC(=O)OCCc1ccc(OC)c(OC)c1` (stereo in doubt), with > 15 µM.
Under `C=CCOC(=O)C[C@@H]1C(C(=O)OC)=CO[C@@H](O[C@@H]2O[C@H](COC(C)=O)[C@@H](OC(C)=O)[C@H](OC(C)=O)[C@H]2OC(C)=O)/C1=C/C` (stereo in doubt) stands > 20 µM; under `C/C=C1/[C@H](O[C@@H]2O[C@H](CO)[C@@H](O)[C@H](O)[C@H]2O)OC=C(C(=O)OC)[C@H]1CC(=O)OCc1ccccc1` (stereo in doubt), > 15 µM; under `C=C(C)CCOC(=O)C[C@@H]1C(C(=O)OC)=CO[C@@H](O[C@@H]2O[C@H](CO)[C@@H](O)[C@H](O)[C@H]2O)/C1=C/C` (stereo in doubt), > 15 µM.
Under `C/C=C1/[C@H](O[C@@H]2O[C@H](CO)[C@@H](O)[C@H](O)[C@H]2O)OC=C(C(=O)OC)[C@H]1CC(=O)OCCCc1ccc(OC)c(OC)c1` (stereo in doubt) stands > 20 µM.
With `C/C=C1/[C@H](O[C@@H]2O[C@H](CO)[C@@H](O)[C@H](O)[C@H]2O)OC=C(C(=O)OC)[C@H]1CC(=O)OCCc1ccc(OC)cc1` (stereo in doubt), the IC50 is > 20 µM.
Under `C/C=C1/[C@H](O[C@@H]2O[C@H](COC(C)=O)[C@@H](OC(C)=O)[C@H](OC(C)=O)[C@H]2OC(C)=O)OC=C(C(=O)OC)[C@H]1CC(=O)OCCCC` (stereo in doubt) stands > 15 µM.
Under `C/C=C1/[C@H](O[C@@H]2O[C@H](COC(C)=O)[C@@H](OC(C)=O)[C@H](OC(C)=O)[C@H]2OC(C)=O)OC=C(C(=O)O)[C@H]1CC(=O)OC` (stereo in doubt) stands > 20 µM; under `C/C=C1/[C@H](O[C@@H]2O[C@H](CO)[C@@H](O)[C@H](O)[C@H]2O)OC=C(C(=O)OC)[C@H]1CC(=O)OCc1ccc2c(c1)OCCO2` (stereo in doubt), > 15 µM; under `C/C=C1/[C@H](O[C@@H]2O[C@H](CO)[C@@H](O)[C@H](O)[C@H]2O)OC=C(C(=O)OC)[C@H]1CC(=O)OC` (stereo in doubt), > 15 µM.
Under `C/C=C1/[C@H](O[C@@H]2O[C@H](COC(C)=O)[C@@H](OC(C)=O)[C@H](OC(C)=O)[C@H]2OC(C)=O)OC=C(C(=O)OC)[C@H]1CC(=O)OCCc1ccc2c(c1)OCCO2` (stereo in doubt) stands > 15 µM; under `C/C=C1/[C@H](O[C@@H]2O[C@H](COC(C)=O)[C@@H](OC(C)=O)[C@H](OC(C)=O)[C@H]2OC(C)=O)OC=C(C(=O)OC)[C@H]1CC(=O)OCc1ccco1` (stereo in doubt), > 15 µM.
Take `C/C=C1/[C@H](O[C@@H]2O[C@H](CO)[C@@H](O)[C@H](O)[C@H]2O)OC=C(C(=O)OC)[C@H]1CC(=O)OCCc1ccc(F)cc1` (stereo in doubt): the IC50 is > 20 µM.
Then `C/C=C1/[C@H](O[C@@H]2O[C@H](COC(C)=O)[C@@H](OC(C)=O)[C@H](OC(C)=O)[C@H]2OC(C)=O)OC=C(C(=O)OC)[C@H]1CC(=O)OCCC(C)C` (stereo in doubt), with > 15 µM.
Then `C/C=C1/[C@H](O[C@@H]2O[C@H](COC(C)=O)[C@@H](OC(C)=O)[C@H](OC(C)=O)[C@H]2OC(C)=O)OC=C(C(=O)OC)[C@H]1CC(=O)OCCCc1ccc(OC)c(OC)c1` (stereo in doubt), with > 20 µM; and `C/C=C1/[C@H](O[C@@H]2O[C@H](CO)[C@@H](O)[C@H](O)[C@H]2O)OC=C(C(=O)OC)[C@H]1CC(=O)NCCC` (stereo in doubt), with > 20 µM; and `C/C=C1/[C@H](O[C@@H]2O[C@H](CO)[C@@H](O)[C@H](O)[C@H]2O)OC=C(C(=O)OC)[C@H]1CC(=O)OCCc1ccc([N+](=O)[O-])cc1` (stereo in doubt), with > 20 µM.
Under `C#CCOC(=O)C[C@@H]1C(C(=O)OC)=CO[C@@H](O[C@@H]2O[C@H](COC(C)=O)[C@@H](OC(C)=O)[C@H](OC(C)=O)[C@H]2OC(C)=O)/C1=C/C` (stereo in doubt) stands > 15 µM.
Consider `C/C=C1/[C@H](O[C@@H]2O[C@H](COC(C)=O)[C@@H](OC(C)=O)[C@H](OC(C)=O)[C@H]2OC(C)=O)OC=C(C(=O)OC)[C@H]1CC(=O)OCc1ccccc1` (stereo in doubt), for which the IC50 was > 15 µM.
Then `C/C=C1/[C@H](O[C@@H]2O[C@H](COC(C)=O)[C@@H](OC(C)=O)[C@H](OC(C)=O)[C@H]2OC(C)=O)OC=C(C(=O)OC)[C@H]1CC(=O)OCc1ccc2c(c1)OCCO2` (stereo in doubt), with > 15 µM.
As to `C/C=C1/[C@H](O[C@@H]2O[C@H](COC(C)=O)[C@@H](OC(C)=O)[C@H](OC(C)=O)[C@H]2OC(C)=O)OC=C(C(=O)OC)[C@H]1CC(=O)OCC` (stereo in doubt), the IC50 is > 15 µM.
Regarding `C/C=C1/[C@H](O[C@@H]2O[C@H](CO)[C@@H](O)[C@H](O)[C@H]2O)OC=C(C(=O)OC)[C@H]1CC(=O)OCCc1ccc2c(c1)OCCO2` (stereo in doubt), the IC50 was > 20 µM.
For the molecule `C/C=C1/[C@H](O[C@@H]2O[C@H](CO)[C@@H](O)[C@H](O)[C@H]2O)OC=C(C(=O)OC)[C@H]1CC(=O)OCc1ccco1` (stereo in doubt), the IC50 is > 15 µM.
Then `C/C=C1/[C@H](O[C@@H]2O[C@H](COC(C)=O)[C@@H](OC(C)=O)[C@H](OC(C)=O)[C@H]2OC(C)=O)OC=C(C(=O)OC)[C@H]1CC(=O)OCCc1ccc(F)cc1` (stereo in doubt), with > 20 µM; and `C/C=C1/[C@H](O[C@@H]2O[C@H](CO)[C@@H](O)[C@H](O)[C@H]2O)OC=C(C(=O)OC)[C@H]1CC(=O)OCCCC` (stereo in doubt), with > 15 µM; and `C/C=C1/[C@H](O[C@@H]2O[C@H](COC(C)=O)[C@@H](OC(C)=O)[C@H](OC(C)=O)[C@H]2OC(C)=O)OC=C(C(=O)OC)[C@H]1CC(=O)OCc1ccc(OC)c(OC)c1` (stereo in doubt), with > 15 µM.
Consider `C/C=C1/[C@H](O[C@@H]2O[C@H](COC(C)=O)[C@@H](OC(C)=O)[C@H](OC(C)=O)[C@H]2OC(C)=O)OC=C(C(=O)OC)[C@H]1CC(=O)OC` (stereo in doubt), for which the IC50 was > 15 µM.
For the molecule `C/C=C1/[C@H](O[C@@H]2O[C@H](CO)[C@@H](O)[C@H](O)[C@H]2O)OC=C(C(=O)OC)[C@H]1CC(=O)OCCC` (stereo in doubt), the IC50 is > 15 µM.
Then `C/C=C1/[C@H](O[C@@H]2O[C@H](COC(C)=O)[C@@H](OC(C)=O)[C@H](OC(C)=O)[C@H]2OC(C)=O)OC=C(C(=O)OC)[C@H]1CC(=O)SCCC` (stereo in doubt), with > 15 µM; and `C/C=C1/[C@H](O[C@@H]2O[C@H](COC(C)=O)[C@@H](OC(C)=O)[C@H](OC(C)=O)[C@H]2OC(C)=O)OC=C(C(=O)OC)[C@H]1CC(=O)OCCc1ccc([N+](=O)[O-])cc1` (stereo in doubt), with > 20 µM; and `C#CCOC(=O)C[C@@H]1C(C(=O)OC)=CO[C@@H](O[C@@H]2O[C@H](CO)[C@@H](O)[C@H](O)[C@H]2O)/C1=C/C` (stereo in doubt), with > 15 µM.
Under `C/C=C1/[C@H](O[C@@H]2O[C@H](CO)[C@@H](O)[C@H](O)[C@H]2O)OC=C(C(=O)OC)[C@H]1CC(=O)OCc1ccc(OC)c(OC)c1` (stereo in doubt) stands > 15 µM.
Under `C/C=C1/[C@H](O[C@@H]2O[C@H](COC(C)=O)[C@@H](OC(C)=O)[C@H](OC(C)=O)[C@H]2OC(C)=O)OC=C(C(=O)OC)[C@H]1CC(=O)SCCc1ccccc1` (stereo in doubt) stands > 15 µM; under `OCCc1ccc(O)c(O)c1` [HYDROXYTYROSOL], 201 µM.
For `C/C=C1/[C@H](O[C@@H]2O[C@H](CO)[C@@H](O)[C@H](O)[C@H]2O)OC=C(C(=O)OC)[C@H]1CC(=O)OCCc1ccc(O)cc1` [LIGSTROSIDE], the IC50 is > 20 µM.
